The results in this text go back to publication PMC7379261 (Journal of Peptide Science, 2020).

In brackets after ≈: the same amount, converted by molar mass. Where a SMILES comes first, the peptide text is derived from it. The star is where a group is joined. hSer(lactone) = O=C1OCC[C@@H]1N*

The test system of data set [1] is five pathogenic bacterial strains, including three Gram‐positive and two Gram‐negative strains. Nature of the data set: Antimicrobial assay. Conditions: read-out: MIC against all pathogenic bacterial strains tested. It counts as cell-based. In a few lines: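 Broth microdilution MIC of a recombinant test peptide (RP-HPLC purified, >95%). E. coli ATCC 12014, S. aureus ATCC 25923, P. acnes ATCC 6919, P. gingivalis ATCC 33277 and S. mutans ATCC 25175 were grown overnight at 37°C in LB or BHI and diluted in the same medium. Serial peptide dilutions were mixed 1:1 with bacteria (final 5 × 10^4 CFU/mL) and incubated 37°C, 24 h. Ampicillin and magainin-2 were positive controls. Three independent repeats, mean ± SD.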

Data set [2] can be described thus: Degradation assay with resting cell suspensions. It counts as in vitro ADME. Conditions: resting cell suspension of Staphylococcus aureus ATCC 25923, pH 7. In a few lines: (§1)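 Resting-cell peptidase assay. Mid-exponential cultures (OD600 = 0.5) were pelleted at 10,000 g, 15 min, 4°C, washed twice and resuspended 20-fold concentrated in 10 mmol/L phosphate buffer, pH 7.0. Test peptide solution (400 μg/mL) was mixed 1:1 with cells (final 10^8 CFU/mL) and incubated at 37°C, sampled at 30 and 60 min (also 4 h for L. plantarum). Read-out was RP-HPLC peptide remaining versus a no-bacteria control; fragments were identified by LC-MS/MS.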

The next data set deals with Staphylococcus aureus. It counts as cell-based. Conditions: S. aureus; LB at pH 3.7–8.7.
Data set [3] deals with Staphylococcus aureus strain. It counts as cell-based. Conditions: aqueous peptide solution (10 μg/mL) heated at 100°C for 60 min, cooled 30 min.
Data set [4] in a line: Degradation assay with resting cell suspensions. It counts as in vitro ADME, Lactobacillus plantarum subsp. plantarum. Conditions: pH 7. In a few lines:
as §1

On to `CC1(C)S[C@@H]2[C@H](NC(=O)[C@H](N)c3ccccc3)C(=O)N2[C@H]1C(=O)O` [Ampicillin, ampicillin], for which the MIC in data set [1] lay in the range of 5 to 7.5 µg/mL (≈ 14.3 to 21.5 µM).

Regarding `CC[C@H](C)[C@H](NC(=O)[C@H](Cc1c[nH]c2ccccc12)NC(=O)[C@H](CCC(=O)O)NC(=O)[C@H](CCCCN)NC(=O)[C@@H](NC(=O)[C@H](CCCCN)NC(=O)[C@@H](N)CC(N)=O)C(C)C)C(=O)N[C@@H](CCCCN)C(=O)N[C@@H](Cc1ccc(O)cc1)C(=O)N[C@@H](CC(C)C)C(=O)N[C@@H](CCCCN)C(=O)N[C@@H](CO)C(=O)N[C@@H](CC(C)C)C(=O)N[C@@H](Cc1ccccc1)C(=O)N[C@@H](CO)C(=O)N[C@H]1CCOC1=O` [LPcin‐YK3] (H-NKVKEWIKYLKSLFS-{hSer(lactone)}), the metabolised at 1 h, 200 μg/mL was 10.8% in data set [2] and about 79.3% in data set [4]. Moreover, in the data set with Staphylococcus aureus, the “MIC within the limits of pH (3.7–8.7) solutions” value is 0.62 μg/mL. In addition, the “MIC against S. aureus strain under the conditions of heat treatment” value in data set [3] was 0.62 µg/mL.

Usually MIC stands for the smallest concentration in the dilution series that meets the test's criterion for growth inhibition.
